From ChEMBL document CHEMBL3784971, “Synthesis, characterization, antimicrobial and biofilm inhibitory studies of new esterquats” (Bioorg Med Chem Lett, 2016)
Blank lines part the entries; values can stand above or below the molecule they belong to. Active and inactive are the calls of the source. No cut-off for these calls is given here.

What was measured:
Candida albicans [1] = assay: Fungicidal activity against Candida albicans MTCC 3018 after 24 hrs by serial dilution method; type: functional; details: MTCC 3018, 24 h
Candida albicans [2] = assay: Antimicrobial activity against Candida albicans MTCC 3018 assessed as growth inhibition after 24 hrs by agar well diffusion method; type: functional; details: MTCC 3018, 24 h
Candida albicans [3] = assay: Fungicidal activity against Candida albicans MTCC 854 after 24 hrs by serial dilution method; type: functional; details: MTCC 854, 24 h
Candida albicans [4] = assay: Antimicrobial activity against Candida albicans MTCC 7315 assessed as growth inhibition after 24 hrs by agar well diffusion method; type: functional; details: MTCC 7315, 24 h
Micrococcus luteus [5] = assay: Bactericidal activity against Micrococcus luteus MTCC 2470 after 24 hrs by serial dilution method; type: functional; details: MTCC 2470, 24 h
Candida albicans [6] = assay: Fungicidal activity against Candida albicans MTCC 7315 after 24 hrs by serial dilution method; type: functional; details: MTCC 7315, 24 h
[Candida] aaseri [7] = Antimicrobial activity against Candida aaseri MTCC 1962 assessed as growth inhibition after 24 hrs by agar well diffusion method; type: functional; details: Yamadazyma aaseri, MTCC 1962, 24 h
Staphylococcus aureus [8] = assay: Antimicrobial activity against Staphylococcus aureus MLS16 MTCC 2940 assessed as growth inhibition after 24 hrs by agar well diffusion method; type: functional; details: MLS16 MTCC 2940, 24 h
Escherichia coli [9] = assay: Bactericidal activity against Escherichia coli MTCC 739 after 24 hrs by serial dilution method; type: functional; details: MTCC 739, 24 h
Staphylococcus aureus [10] = assay: Antimicrobial activity against Staphylococcus aureus MTCC 96 assessed as growth inhibition after 24 hrs by agar well diffusion method; type: functional; details: MTCC 96, 24 h
Staphylococcus aureus [11] = assay: Antibiofilm activity against Staphylococcus aureus MTCC 96 after 24 hrs by crystal violet staining based assay; type: functional, organism-based; details: MTCC 96, 24 h
Outline: (§1)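 Biofilm inhibition tested for amine esters and esterquats. IC50 values (µg/mL) are the mean of three determinations, with ciprofloxacin as reference.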

Staphylococcus aureus [12] = assay: Bactericidal activity against Staphylococcus aureus MTCC 96 after 24 hrs by serial dilution method; type: functional; details: MTCC 96, 24 h
Staphylococcus aureus [13] = assay: Antibiofilm activity against Staphylococcus aureus MLS16 MTCC 2940 after 24 hrs by crystal violet staining based assay; type: functional, organism-based; details: MLS16 MTCC 2940, 24 h; outline: as §1
Bacillus subtilis [14] = assay: Antimicrobial activity against Bacillus subtilis MTCC 121 assessed as growth inhibition after 24 hrs by agar well diffusion method; type: functional; details: MTCC 121, 24 h
Candida albicans [15] = assay: Antimicrobial activity against Candida albicans MTCC 3017 assessed as growth inhibition after 24 hrs by agar well diffusion method; type: functional; details: MTCC 3017, 24 h
Candida albicans [16] = assay: Fungicidal activity against Candida albicans MTCC 227 after 24 hrs by serial dilution method; type: functional; details: MTCC 227, 24 h
Pichia kudriavzevii [17] = assay: Fungicidal activity against Candida krusei MTCC 3020 after 24 hrs by serial dilution method; type: functional; details: MTCC 3020, 24 h
[Candida] aaseri [18] = Fungicidal activity against Candida aaseri MTCC 1962 after 24 hrs by serial dilution method; type: functional; details: Yamadazyma aaseri, MTCC 1962, 24 h
Micrococcus luteus [19] = assay: Antimicrobial activity against Micrococcus luteus MTCC 2470 assessed as growth inhibition after 24 hrs by agar well diffusion method; type: functional; details: MTCC 2470, 24 h
Pichia kudriavzevii [20] = assay: Antimicrobial activity against Candida krusei MTCC 3020 assessed as growth inhibition after 24 hrs by agar well diffusion method; type: functional; details: MTCC 3020, 24 h
Candida albicans [21] = assay: Fungicidal activity against Candida albicans MTCC 4748 after 24 hrs by serial dilution method; type: functional; details: MTCC 4748, 24 h
Staphylococcus aureus [22] = assay: Bactericidal activity against Staphylococcus aureus MLS16 MTCC 2940 after 24 hrs by serial dilution method; type: functional; details: MLS16 MTCC 2940, 24 h
Staphylococcus aureus [23] = assay: Bactericidal activity against Staphylococcus aureus MLS16 MTCC 2940 sessile forms assessed as increase in intracellular ROS accumulation in at 0.5 to 2 ug/mL after 24 hrs by DCFHDA staining based fluorometric assay; type: functional, organism-based
Outline: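 Intracellular ROS measured in cells of mature biofilms using the general ROS fluorescent probe 2′,7′-dichlorofluorescein-diacetate (DCFH-DA), read as increase in fluorescence. Sessile cells and the supernatant were measured separately.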

Nakaseomyces glabratus [24] = assay: Antimicrobial activity against Candida glabrata MTCC 3019 assessed as growth inhibition after 24 hrs by agar well diffusion method; type: functional; details: MTCC 3019, 24 h
Candida albicans [25] = assay: Fungicidal activity against Candida albicans MTCC 3958 after 24 hrs by serial dilution method; type: functional; details: MTCC 3958, 24 h
Micrococcus luteus [26] = assay: Antibiofilm activity against Micrococcus luteus MTCC 2470 after 24 hrs by crystal violet staining based assay; type: functional, organism-based; details: MTCC 2470, 24 h; outline: as §1
Candida albicans [27] = assay: Antimicrobial activity against Candida albicans MTCC 1637 assessed as growth inhibition after 24 hrs by agar well diffusion method; type: functional; details: MTCC 1637, 24 h
Escherichia coli [28] = assay: Antimicrobial activity against Escherichia coli MTCC 739 assessed as growth inhibition after 24 hrs by agar well diffusion method; type: functional; details: MTCC 739, 24 h
Pichia sporocuriosa [29] = assay: Antimicrobial activity against Issatchenkia hanoiensis MTCC 4755 assessed as growth inhibition after 24 hrs by agar well diffusion method; type: functional; details: MTCC 4755, 24 h
Candida albicans [30] = assay: Antimicrobial activity against Candida albicans MTCC 227 assessed as growth inhibition after 24 hrs by agar well diffusion method; type: functional; details: MTCC 227, 24 h
Candida albicans [31] = assay: Fungicidal activity against Candida albicans MTCC 3017 after 24 hrs by serial dilution method; type: functional; details: MTCC 3017, 24 h
Bacillus subtilis [32] = assay: Antibiofilm activity against Bacillus subtilis MTCC 121 after 24 hrs by crystal violet staining based assay; type: functional, organism-based; details: MTCC 121, 24 h; outline: as §1
Candida albicans [33] = assay: Antimicrobial activity against Candida albicans MTCC 183 assessed as growth inhibition after 24 hrs by agar well diffusion method; type: functional; details: MTCC 183, 24 h
Candida albicans [34] = assay: Antimicrobial activity against Candida albicans MTCC 4748 assessed as growth inhibition after 24 hrs by agar well diffusion method; type: functional; details: MTCC 4748, 24 h
Candida albicans [35] = assay: Fungicidal activity against Candida albicans MTCC 183 after 24 hrs by serial dilution method; type: functional; details: MTCC 183, 24 h
Bacillus subtilis [36] = assay: Bactericidal activity against Bacillus subtilis MTCC 121 after 24 hrs by serial dilution method; type: functional; details: MTCC 121, 24 h
Candida albicans [37] = assay: Antimicrobial activity against Candida albicans MTCC 854 assessed as growth inhibition after 24 hrs by agar well diffusion method; type: functional; details: MTCC 854, 24 h
Pseudomonas aeruginosa = assay: Antimicrobial activity against Pseudomonas aeruginosa MTCC 2453 assessed as growth inhibition after 24 hrs by agar well diffusion method; type: functional; details: MTCC 2453, 24 h
Candida parapsilosis [38] = assay: Antimicrobial activity against Candida parapsilosis MTCC 1744 assessed as growth inhibition after 24 hrs by agar well diffusion method; type: functional; details: Lodderomyces parapsilosis, MTCC 1744, 24 h
Nakaseomyces glabratus [39] = assay: Fungicidal activity against Candida glabrata MTCC 3019 after 24 hrs by serial dilution method; type: functional; details: MTCC 3019, 24 h
Raoultella planticola [40] = assay: Bactericidal activity against Klebsiella planticola MTCC 530 after 24 hrs by serial dilution method; type: functional; details: MTCC 530, 24 h
Candida albicans [41] = assay: Fungicidal activity against Candida albicans MTCC 1637 after 24 hrs by serial dilution method; type: functional; details: MTCC 1637, 24 h
Pichia sporocuriosa [42] = assay: Fungicidal activity against Issatchenkia hanoiensis MTCC 4755 after 24 hrs by serial dilution method; type: functional; details: MTCC 4755, 24 h
Candida parapsilosis [43] = assay: Fungicidal activity against Candida parapsilosis MTCC 1744 after 24 hrs by serial dilution method; type: functional; details: Lodderomyces parapsilosis, MTCC 1744, 24 h
Candida albicans [44] = assay: Antimicrobial activity against Candida albicans MTCC 3958 assessed as growth inhibition after 24 hrs by agar well diffusion method; type: functional; details: MTCC 3958, 24 h
Raoultella planticola [45] = assay: Antimicrobial activity against Klebsiella planticola MTCC 530 assessed as growth inhibition after 24 hrs by agar well diffusion method; type: functional; details: MTCC 530, 24 h

- MIC (Candida albicans [2]): 15.6 µg/mL
- MIC (Candida albicans [4]): 15.6 µg/mL
- MIC ([Candida] aaseri [7]): 7.8 µg/mL
- MIC (Staphylococcus aureus [8]): 3.9 µg/mL
- MIC (Staphylococcus aureus [10]): 3.9 µg/mL
- IC50 (Staphylococcus aureus [11]): 1.9 µg/mL
- IC50 (Staphylococcus aureus [13]): 0.9 µg/mL
- MIC (Bacillus subtilis [14]): 7.8 µg/mL
- MIC (Candida albicans [15]): 7.8 µg/mL
- MIC (Micrococcus luteus [19]): 1.9 µg/mL
- MIC (Pichia kudriavzevii [20]): 31.2 µg/mL
- MIC (Nakaseomyces glabratus [24]): 15.6 µg/mL
- IC50 (Micrococcus luteus [26]): 1.5 µg/mL
- MIC (Candida albicans [27]): 15.6 µg/mL
- MIC (Escherichia coli [28]): > 125 µg/mL
- MIC (Pichia sporocuriosa [29]): 15.6 µg/mL
- MIC (Candida albicans [30]): 15.6 µg/mL
- IC50 (Bacillus subtilis [32]): 4.1 µg/mL
- MIC (Candida albicans [33]): 15.6 µg/mL
- MIC (Candida albicans [34]): 7.8 µg/mL
- MIC (Candida albicans [37]): 31.2 µg/mL
- MIC (Pseudomonas aeruginosa): > 125 µg/mL
- MIC (Candida parapsilosis [38]): 15.6 µg/mL
- MIC (Candida albicans [44]): 15.6 µg/mL
Structure (SMILES): CCCCCC[N+](C)(CCCCCCCCCCC(=O)OC)CCCCCCCCCCC(=O)OC.[Cl-]
- MFC (Candida albicans [1]): 31.2 µg/mL
- MFC (Candida albicans [3]): 62.5 µg/mL
- MBC (Micrococcus luteus [5]): 3.9 µg/mL
- MFC (Candida albicans [6]): 31.2 µg/mL
- MBC (Escherichia coli [9]): > 125 µg/mL
- MBC (Staphylococcus aureus [12]): 7.8 µg/mL
- MFC (Candida albicans [16]): 31.2 µg/mL
- MFC (Pichia kudriavzevii [17]): 62.5 µg/mL
- MFC ([Candida] aaseri [18]): 15.6 µg/mL
- MFC (Candida albicans [21]): 7.8 µg/mL
- MBC (Staphylococcus aureus [22]): 3.9 µg/mL
- Activity (Staphylococcus aureus [23]): Active
- MFC (Candida albicans [25]): 15.6 µg/mL
- MFC (Candida albicans [31]): 15.6 µg/mL
- MFC (Candida albicans [35]): 31.2 µg/mL
- MBC (Bacillus subtilis [36]): 15.6 µg/mL
- MFC (Nakaseomyces glabratus [39]): 31.2 µg/mL
- MBC (Raoultella planticola [40]): > 125 µg/mL
- MFC (Candida albicans [41]): 31.2 µg/mL
- MFC (Pichia sporocuriosa [42]): 31.2 µg/mL
- MFC (Candida parapsilosis [43]): 31.2 µg/mL
- MIC (Raoultella planticola [45]): > 125 µg/mL

- MIC (Candida albicans [2]): 62.5 µg/mL
- MIC (Candida albicans [4]): 31.2 µg/mL
- MIC ([Candida] aaseri [7]): 31.2 µg/mL
- MIC (Staphylococcus aureus [8]): 7.8 µg/mL
- MIC (Staphylococcus aureus [10]): 15.6 µg/mL
- IC50 (Staphylococcus aureus [11]): 9.1 µg/mL
- IC50 (Staphylococcus aureus [13]): 22.2 µg/mL
- MIC (Bacillus subtilis [14]): 15.6 µg/mL
- MIC (Candida albicans [15]): 31.2 µg/mL
- MIC (Micrococcus luteus [19]): 7.8 µg/mL
- MIC (Pichia kudriavzevii [20]): 62.5 µg/mL
- MIC (Nakaseomyces glabratus [24]): 31.2 µg/mL
- IC50 (Micrococcus luteus [26]): 8.8 µg/mL
- MIC (Candida albicans [27]): 62.5 µg/mL
- MIC (Escherichia coli [28]): 15.6 µg/mL
- MIC (Pichia sporocuriosa [29]): 31.2 µg/mL
- MIC (Candida albicans [30]): 31.2 µg/mL
- IC50 (Bacillus subtilis [32]): 8.5 µg/mL
- MIC (Candida albicans [33]): 31.2 µg/mL
- MIC (Candida albicans [34]): 15.6 µg/mL
- MIC (Candida albicans [37]): 31.2 µg/mL
- MIC (Pseudomonas aeruginosa): > 125 µg/mL
- MIC (Candida parapsilosis [38]): 62.5 µg/mL
- MIC (Candida albicans [44]): 62.5 µg/mL
Structure (SMILES): CCCCCCCCCCCC[N+](C)(C)CCCCCCCCCCC(=O)OC.[Cl-]
- MFC (Candida albicans [1]): 62.5 µg/mL
- MFC (Candida albicans [3]): 62.5 µg/mL
- MBC (Micrococcus luteus [5]): 31.2 µg/mL
- MFC (Candida albicans [6]): 31.2 µg/mL
- MBC (Escherichia coli [9]): 31.2 µg/mL
- MBC (Staphylococcus aureus [12]): 31.2 µg/mL
- MFC (Candida albicans [16]): 31.2 µg/mL
- MFC (Pichia kudriavzevii [17]): 62.5 µg/mL
- MFC ([Candida] aaseri [18]): 62.5 µg/mL
- MFC (Candida albicans [21]): 31.2 µg/mL
- MBC (Staphylococcus aureus [22]): 31.2 µg/mL
- MFC (Candida albicans [25]): 31.2 µg/mL
- MFC (Candida albicans [31]): 62.5 µg/mL
- MFC (Candida albicans [35]): 31.2 µg/mL
- MBC (Bacillus subtilis [36]): 31.2 µg/mL
- MFC (Nakaseomyces glabratus [39]): 31.2 µg/mL
- MBC (Raoultella planticola [40]): 15.6 µg/mL
- MFC (Candida albicans [41]): 62.5 µg/mL
- MFC (Pichia sporocuriosa [42]): 62.5 µg/mL
- MFC (Candida parapsilosis [43]): 62.5 µg/mL
- MIC (Raoultella planticola [45]): 7.8 µg/mL
